Laboratory results: ChEMBL document CHEMBL1157591, “Selective benzimidazole inhibitors of the antigen receptor-mediated NF-kappaB activation pathway” (Bioorg Med Chem, 2010)

How the values were obtained:
[1] = Inhibition of antigen receptor-mediated NF-kappaB activity in HEK293 cells after 16 hrs by luciferase reporter gene assay; conditions: Homo sapiens, HEK293, 16 h
[2] = Metabolic stability in human liver microsomes assessed as half life in NADPH co-factor system by RP-HPLC; type: ADME, Microsome
Procedure, shortened: (§1)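 Substrate at 100 µM with human liver microsomes or S9 at 1.6 mg/mL, NADPH-generating system (NADP+, 400 µM glucose-6-phosphate, DETAPAC, 4 IU/mL G6P dehydrogenase), 50 mM potassium phosphate pH 7.4, 37 °C with shaking. Started by adding HLM/S9. Aliquots at 0–60 min stopped in cold acetonitrile and run in duplicate. Parent loss measured by RP-HPLC.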

Cytochrome P450 3A4 = Cytochrome P450 3A4 (Homo sapiens, UniProt P08684); assay: Inhibition of CYP3A4-mediated hydroxylation of testosterone in human liver microsomes in NADPH co-factor system by RP-HPLC; type: ADME, Microsome
Chain of Cytochrome P450 3A4 (P08684 whole entry): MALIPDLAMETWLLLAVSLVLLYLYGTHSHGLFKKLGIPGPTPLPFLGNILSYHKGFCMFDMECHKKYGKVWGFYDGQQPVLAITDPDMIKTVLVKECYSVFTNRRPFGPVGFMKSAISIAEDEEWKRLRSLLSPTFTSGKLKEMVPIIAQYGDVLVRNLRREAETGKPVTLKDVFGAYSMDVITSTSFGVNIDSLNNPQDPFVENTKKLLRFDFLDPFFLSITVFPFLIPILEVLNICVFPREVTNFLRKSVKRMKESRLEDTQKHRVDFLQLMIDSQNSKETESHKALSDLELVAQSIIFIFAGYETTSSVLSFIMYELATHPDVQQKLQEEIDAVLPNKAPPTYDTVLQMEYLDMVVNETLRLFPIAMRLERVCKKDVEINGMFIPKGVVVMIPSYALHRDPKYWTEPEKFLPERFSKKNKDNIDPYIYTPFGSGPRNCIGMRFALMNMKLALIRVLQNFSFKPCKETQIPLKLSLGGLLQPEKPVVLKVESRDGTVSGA

[3] = Metabolic stability in human liver S9 fraction in PAPS co-factor system by RP-HPLC; type: ADME, subcellular
Procedure, shortened: (§2)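 Substrate at 100 µM with HLM or S9 at 1.6 mg/mL and 100 µM PAPS in 50 mM Tris–HCl pH 7.4, 37 °C. Started by adding HLM/S9. Aliquots at 0, 5, 15, 30, 45 and 60 min stopped in cold acetonitrile and run in duplicate. Sulfation taken from parent disappearance by RP-HPLC.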

[4] = Metabolic stability in human liver S9 fraction assessed as half life in NADPH co-factor system by RP-HPLC; type: ADME, subcellular
Procedure, shortened: as §1

[5] = Metabolic stability in human liver S9 fraction in UDPG co-factor system by RP-HPLC; type: ADME, subcellular
Procedure, shortened: (§3)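 Glucuronidation with UDPG cofactor plus lecithin, using HLM or S9 in 50 mM potassium phosphate pH 7.4 at 37 °C with shaking. Started by adding HLM/S9. Aliquots at 0–60 min stopped in cold acetonitrile and run in duplicate. Parent disappearance followed by RP-HPLC.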

Liver microsomes [6] = assay: Metabolic stability in human liver microsomes in UDPG co-factor system by RP-HPLC; type: ADME, Microsome
Procedure, shortened: as §3

Liver microsomes [7] = assay: Metabolic stability in human liver microsomes in PAPS co-factor system by RP-HPLC; type: ADME, Microsome
Procedure, shortened: as §2

Cc1cc2nc(N3CCN(C)CC3)n(CC(=O)c3cc(C(C)(C)C)c(O)c(C(C)(C)C)c3)c2cc1C
IC50 [1]: > 5 µM

COCCCNc1nc2cc(C)c(C)cc2n1CC(=O)c1cc(C(C)(C)C)c(OC)c(C(C)(C)C)c1
IC50 [1]: 0.25 µM

Cc1cc2nc(N3CCC(O)C3)n(CC(=O)c3cc(C(C)(C)C)c(O)c(C(C)(C)C)c3)c2cc1C (centres undefined)
IC50 [1]: > 5 µM

Cc1cc2nc(N3CCC(C)CC3)n(CC(=O)c3cc(C(C)(C)C)c(O)c(C(C)(C)C)c3)c2cc1C
IC50 [1]: > 5 µM

Cc1cc2nc(N3CCCCC3)n(CC(=O)c3cc(C(C)(C)C)c(O)c(C(C)(C)C)c3)c2cc1C
IC50 [1]: > 5 µM

Cc1cc2nc(N3CCCCC3CO)n(CC(=O)c3cc(C(C)(C)C)c(O)c(C(C)(C)C)c3)c2cc1C (centres undefined)
IC50 [1]: > 5 µM

Cc1cc2nc(N3CCCC3)n(CC(=O)c3cc(C(C)(C)C)c(O)c(C(C)(C)C)c3)c2cc1C
IC50 [1]: > 5 µM

C[C@]12CC[C@H]3[C@@H](CCC4=CC(=O)CC[C@@]43C)[C@@H]1CC[C@@H]2O [TESTOSTERONE]
half-life [2]: 0.8 h

Cc1cc2nc(NCCCO)n(CC(=O)c3cc(C)c(O)c(C)c3)c2cc1C
IC50 [1]: > 5 µM

Cc1cc2nc(N3CCCCC3CN(C)C)n(CC(=O)c3cc(C(C)(C)C)c(O)c(C(C)(C)C)c3)c2cc1C (centres undefined)
IC50 [1]: > 5 µM

CCCCNc1nc2cc(C)c(C)cc2n1CC(=O)c1cc(C(C)(C)C)c(O)c(C(C)(C)C)c1
IC50 [1]: 0.1 µM

COCCCNc1nc2cc(C)c(C)cc2n1CC(=O)c1cc(C(C)(C)C)c(O)c(C(C)(C)C)c1
IC50 [1]: 0.25 µM | IC50 (Cytochrome P450 3A4): 97 µM

COC[C@@H]1CCCN1c1nc2cc(C)c(C)cc2n1CC(=O)c1cc(C(C)(C)C)c(O)c(C(C)(C)C)c1
IC50 [1]: > 5 µM

CCC1C(C)CN(c2nc3cc(C)c(C)cc3n2CC(=O)c2cc(C(C)(C)C)c(O)c(C(C)(C)C)c2)C1C (centres undefined)
IC50 [1]: > 5 µM

Cc1cc2nc(N3CCN(CCO)CC3)n(CC(=O)c3cc(C(C)(C)C)c(O)c(C(C)(C)C)c3)c2cc1C
IC50 [1]: > 5 µM | Stability [3]: Stable | half-life [4]: 4.6 h | Stability [5]: Stable | Stability (Liver microsomes [6]): Stable | Stability (Liver microsomes [7]): Stable

Cc1cc2nc(N3CCCC(C)C3)n(CC(=O)c3cc(C(C)(C)C)c(O)c(C(C)(C)C)c3)c2cc1C (centres undefined)
IC50 [1]: > 5 µM

COCCCNc1nc2cc(C)c(C)cc2n1CC(=O)c1ccc(O)cc1
IC50 [1]: > 5 µM

COc1c(C(C)(C)C)cc(C(=O)Cn2c(NCCCO)nc3cc(C)c(C)cc32)cc1C(C)(C)C
IC50 [1]: 0.07 µM | IC50 (Cytochrome P450 3A4): 67 µM

Cc1cc2nc(N3CCC(O)CC3)n(CC(=O)c3cc(C(C)(C)C)c(O)c(C(C)(C)C)c3)c2cc1C
IC50 [1]: > 5 µM

Cc1cc2nc(NCCCO)n(CC(=O)c3ccc(O)cc3)c2cc1C
IC50 [1]: > 5 µM

COc1ccccc1N1CCN(c2nc3cc(C)c(C)cc3n2CC(=O)c2cc(C(C)(C)C)c(O)c(C(C)(C)C)c2)CC1
IC50 [1]: > 5 µM

Cc1cc2nc(N3CCC(Cc4ccccc4)CC3)n(CC(=O)c3cc(C(C)(C)C)c(O)c(C(C)(C)C)c3)c2cc1C
IC50 [1]: > 5 µM

Cc1cc2nc(N3CC(C)CC(C)C3)n(CC(=O)c3cc(C(C)(C)C)c(O)c(C(C)(C)C)c3)c2cc1C (centres undefined)
IC50 [1]: > 5 µM

Cc1cc2nc(N3CCCCC3C)n(CC(=O)c3cc(C(C)(C)C)c(O)c(C(C)(C)C)c3)c2cc1C (centres undefined)
IC50 [1]: > 5 µM

Cc1cc2nc(N3CCC[C@H]3CN3CCCC3)n(CC(=O)c3cc(C(C)(C)C)c(O)c(C(C)(C)C)c3)c2cc1C
IC50 [1]: > 5 µM

COCCCNc1nc2cc(C)c(C)cc2n1CC(=O)c1cc(C)c(O)c(C)c1
IC50 [1]: > 5 µM

C#CCNc1nc2cc(C)c(C)cc2n1CC(=O)c1cc(C(C)(C)C)c(O)c(C(C)(C)C)c1
IC50 [1]: > 8 µM

Cc1cc2nc(N3CCOCC3)n(CC(=O)c3cc(C(C)(C)C)c(O)c(C(C)(C)C)c3)c2cc1C
IC50 [1]: > 5 µM

Cc1cc2nc(N3CCN(Cc4ccccc4)CC3)n(CC(=O)c3cc(C(C)(C)C)c(O)c(C(C)(C)C)c3)c2cc1C
IC50 [1]: > 5 µM | Stability [3]: Stable | half-life [4]: 4.4 h | Stability [5]: Stable | Stability (Liver microsomes [6]): Stable | Stability (Liver microsomes [7]): Stable

Cc1cc2nc(NCCCO)n(CC(=O)c3cc(C(C)(C)C)c(O)c(C(C)(C)C)c3)c2cc1C
IC50 [1]: 0.07 µM | half-life [2]: 5.5 h | Stability [3]: Stable | half-life [4]: 15.2 h | Stability [5]: Stable | Stability (Liver microsomes [6]): Stable | Stability (Liver microsomes [7]): Stable

CCN1CCN(c2nc3cc(C)c(C)cc3n2CC(=O)c2cc(C(C)(C)C)c(O)c(C(C)(C)C)c2)CC1
IC50 [1]: > 5 µM
